This is a sample that favours compounds with a hit; in the whole collection about 2.3% have one here.
TRPC4 act: activators of mouse TRPC4 channel; Q9QUQ5; HEK293 TRPC4beta/mu-opioid, Fluo4 calcium fluorescence; stronger effect = higher value; B-score at 10 µM; hit rate 0.49% among 310,000;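 active means B-score above 5 SD of library B-scores, and initial fluorescence ratio not above library mean plus 5 SD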;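 further: positive B-score marks a calcium rise read as TRPC4 activation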
Target sequence (Q9QUQ5 whole entry, looked up): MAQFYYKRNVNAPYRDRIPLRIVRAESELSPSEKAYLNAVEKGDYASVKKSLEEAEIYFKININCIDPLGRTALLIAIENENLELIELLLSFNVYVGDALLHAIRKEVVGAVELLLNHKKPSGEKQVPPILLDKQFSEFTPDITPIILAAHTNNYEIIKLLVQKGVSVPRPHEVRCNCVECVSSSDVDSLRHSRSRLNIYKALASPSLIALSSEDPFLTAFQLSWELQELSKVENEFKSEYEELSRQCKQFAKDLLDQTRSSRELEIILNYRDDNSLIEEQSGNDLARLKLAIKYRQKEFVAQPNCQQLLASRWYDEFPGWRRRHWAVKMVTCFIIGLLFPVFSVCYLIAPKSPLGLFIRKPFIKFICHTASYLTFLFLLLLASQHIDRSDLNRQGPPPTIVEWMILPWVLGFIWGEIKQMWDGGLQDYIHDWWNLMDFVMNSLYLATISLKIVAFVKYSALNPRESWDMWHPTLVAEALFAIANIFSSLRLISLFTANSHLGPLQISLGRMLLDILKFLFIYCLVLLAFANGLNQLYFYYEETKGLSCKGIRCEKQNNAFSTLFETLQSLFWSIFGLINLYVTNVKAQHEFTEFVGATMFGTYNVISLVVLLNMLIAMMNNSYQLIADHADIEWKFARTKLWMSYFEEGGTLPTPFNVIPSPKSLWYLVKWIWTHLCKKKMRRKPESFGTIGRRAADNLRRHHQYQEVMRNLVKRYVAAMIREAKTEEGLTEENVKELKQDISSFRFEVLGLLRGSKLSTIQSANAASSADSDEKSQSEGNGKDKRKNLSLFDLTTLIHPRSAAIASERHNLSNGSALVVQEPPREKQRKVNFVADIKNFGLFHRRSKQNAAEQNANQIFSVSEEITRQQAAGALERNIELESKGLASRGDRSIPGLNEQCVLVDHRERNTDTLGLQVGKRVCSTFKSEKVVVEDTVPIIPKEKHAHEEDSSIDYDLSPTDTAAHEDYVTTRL
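Assay system – TRPC4beta and mu-opioid receptor HEK293 stable cells · Measured by – Fluo4 fluorescence, kinetic · Schedule – dye loading 45 min room temperature, 110 s kinetic read · Read-out – B-scored integrated calcium fluorescence ratio · Controls – buffer and maximal DAMGO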
TRPC6 inh: inhibitors of mouse TRPC6 channel; HEK293-TRPC6, membrane potential dye, ACh-evoked depolarization; stronger effect = lower value; B-score at 10 µM; hit rate 1.1% among 310,000; AID 2553;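 active means B-score under library mean minus 3 SD, initial fluorescence not abnormally high, positive integrated signal ratio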;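 further: B-score derived from integrated fluorescence ratio over the kinetic read; more negative B-score means stronger inhibition of depolarization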
TRPC6 activator: mouse TRPC6 channel activation; Q61143; HEK293-TRPC6 membrane potential dye fluorescence; stronger effect = higher value; B-score at 10 µM; hit rate 0.13% among 310,000; AID 2550;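 active means B-score of the integrated fluorescence ratio above library mean plus 3 SD, and starting fluorescence ratio within library mean plus 5 SD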;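 further: higher score means more depolarization so channel activation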
TRPC4 inh: TRPC4 (mouse) channel inhibition | Q9QUQ5 | B-score at 10 µM | HEK293 TRPC4beta/mu-opioid, DAMGO-evoked Fluo4 calcium flux; stronger effect = lower value | hit rate 0.39% among 300,000;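 active means B-score over 3 SD under the library average, no early fluorescence shift, positive overall ratio signal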
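Assay system – HEK293 line stably carrying TRPC4beta and mu-opioid receptor · Doses – single dose · Detection – Fluo4 calcium-dye fluorescence, kinetic read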
TRPC4 PAM: TRPC4 (mouse) allosteric potentiation; HEK293 TRPC4beta/mu-opioid, DAMGO EC20, Fluo-4 Ca2+ flux; stronger effect = higher value; hit rate 0.42% among 310,000; B-score at 10 µM; Q9QUQ5;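 active means B-score of calcium response area above 5 SD of library B-scores, with initial fluorescence ratio within 5 SD of library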;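 further: B-score of integrated fluorescence ratio over time as area under calcium response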
TRPC4 sel inh 2: second check of whether TRPC6 inhibitors also affect mouse TRPC4; shares compounds with TRPC6 inh; HEK293 TRPC4/MOR, membrane potential dye fluorescence; channel activated by saturating DAMGO dose; inhibition, % at 10 µM; hit rate 42% among 920;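 active means compounds whose fluorescence signal differed from control wells by over 3 SD, either direction, in both duplicate plates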
TRPC4 spec: mouse TRPC4 off-target activity of TRPC6 inhibitors; shares compounds with TRPC6 inh; HEK293 TRPC4/mu-opioid, membrane potential fluorescence; activity change, negative = inhibition, % at 10 µM; hit rate 61% among 920; AID 2777;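 active means rise or fall in signal beyond 3 SD of buffer-only wells in both replicate plates, either sign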;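 further: integrated kinetic ratio of fluorescence range over baseline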
HEK293 MPD ctr 2-1: second check of TRPC6 inhibitor effects in parental HEK293 cells | parental HEK293 membrane potential dye fluorescence; maximal acetylcholine challenge after compound addition | shares compounds with TRPC6 inh | AID 2779 | signal change vs control, % at 10 µM | hit rate 31% among 920;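 active means membrane potential signal moving either way by over 3 SD of the maximum-effect control, in both duplicate plates, meaning non-specific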
HEK293 MPD ctr-1: counter-screen for TRPC6 inhibitors: effect in parental HEK293 cells; membrane potential signal change, % at 10 µM; shares compounds with TRPC6 inh; hit rate 60% among 920; parental HEK293 membrane potential dye fluorescence; AID 2780;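 active means membrane potential signal shifting up or down by more than 3 SD of buffer-only wells, on both duplicate plates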
HEK293 MPD ctr-2: checks TRPC6 modulator effects in parental HEK293 cells. membrane potential signal change, % at 10 µM. shares compounds with TRPC6 inh. membrane potential dye fluorescence. hit rate 51% among 2,400;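 active means membrane potential signal moves up or down beyond 5 SD from buffer-only wells, on both duplicate plates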
HEK293 MPD ctr 2-2: second check of TRPC6 modulator effects in parental HEK293 cells; shares compounds with TRPC6 inh; membrane potential dye fluorescence; after compound, maximal acetylcholine stimulation; inhibition, % at 10 µM; hit rate 14% among 2,400;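 active means membrane potential signal drops by more than 5 SD from the mean control signal, in both duplicate plates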;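 further: plate controls were acetylcholine ECmax control wells for no effect and buffer only wells for full effect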
TRPC4/MOR mod: selectivity of TRPC6 modulators against mouse TRPC4; shares compounds with TRPC6 inh; HEK293 TRPC4/mu-opioid, membrane potential fluorescence; percent change from control (negative = decrease, positive = increase), % at 10 µM; hit rate 69% among 2,400; AID 488927;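 active means membrane potential signal moved up or down beyond 5 SD of buffer control wells, in both duplicate plates, actives on both sides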;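 further: plate controls were assay buffer wells for no effect and DAMGO maximal-effect wells for full effect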
TRPC4 ctr inh 2: second selectivity test of TRPC6 modulators against mouse TRPC4; shares compounds with TRPC6 inh; HEK293 TRPC4/mu-opioid, membrane potential dye fluorescence; stimulated with maximal-effect DAMGO; inhibition, % at 10 µM; hit rate 55% among 2,400;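 active means drop in membrane potential signal beyond 5 SD of the control wells in both duplicate plates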;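 further: TRPC4 counter screen for TRPC6 hits run under conditions tuned for TRPC6 not TRPC4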
TRPC6 inh conf: confirmation of mouse TRPC6 inhibitors. shares compounds with TRPC6 inh. HEK293-TRPC6, membrane potential dye, ACh-evoked depolarization. inhibition, % at 10 µM. hit rate 43% among 3,300;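 active means fluorescence ratio falls more than 5 SD below the full-stimulation control mean, in both duplicate runs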;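 further: integrated fluorescence ratio of peak minus minimum over baseline after agonist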
TRPC6 act confirm: confirmation of mouse TRPC6 activators. activation, % at 10 µM. shares compounds with TRPC6 inh. AID 488961. HEK293-TRPC6 membrane potential dye fluorescence, FDSS. hit rate 11% among 2,800;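 active means ratio signal rise beyond 5 SD above unstimulated control wells' mean, seen in both duplicate runs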;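 further: plate controls were buffer EC0 wells for no effect and acetylcholine ECmax response for full effect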
* hit, by the source's call; i = inactive; . = no result shown; + = active, no number.

SMILES	TRPC4 act	TRPC6 inh	TRPC6 activator	TRPC4 inh	TRPC4 PAM	HEK293 MPD ctr-2	HEK293 MPD ctr 2-2	TRPC4/MOR mod	TRPC4 ctr inh 2	TRPC6 inh conf	TRPC6 act confirm	others
CCOC(=O)C1=C(N)OC2=C(C(=O)CC(C)(C)C2)C1c1ccc(C)s1 (configuration not stated)	i	i	i	i	i	.	.	.	.	.	.
C/C(=N\NC(=O)C1COc2ccccc2O1)c1ccc(N2CCOCC2)cc1 (configuration not stated)	i	i	i	i	i	.	.	.	.	.	.
COc1ccc(NC(=O)C(NC(C)=O)C(=O)Nc2ccc(F)cc2)cc1 (configuration not stated)	i	i	i	i	i	.	.	.	.	.	.
CC(C)c1ccc(S(=O)(=O)N2CCN(C(=O)C3CC3C)CC2)cc1 (configuration not stated)	i	-10*	16*	i	i	i	i	17%*	i	112%*	145%*
O=C(COc1cccc(Cl)c1)NNC(=S)Nc1ccccc1	i	i	i	i	i	.	.	.	.	.	.
CCOc1cc(N2CCOCC2)c(OCC)cc1NC(=O)CN1C(=O)C2CC=CCC2C1=O (configuration not stated)	i	i	i	i	i	.	.	.	.	.	.
COC(=O)c1ccc(COC(=O)CNC(=O)c2cccs2)cc1	i	-6.2*	i	i	i	i	i	-8.0%*	i	i	i
Cc1nc2cc(NC(=O)N3CC4(C)CC3CC(C)(C)C4)ccc2n1C (configuration not stated)	i	-6.1*	i	i	i	i	i	i	i	i	i
COC(=O)c1[nH]c2ccccc2c1NC(=O)CN1CCN(C/C=C/c2ccccc2)CC1	i	-7.8*	i	i	i	.	.	.	.	79%*	i	TRPC4 sel inh 2=30%*;TRPC4 spec=-16%*;HEK293 MPD ctr 2-1=i;HEK293 MPD ctr-1=-176%*
OC(CSc1ccc(F)cc1)CN1CCN(c2ccccc2)CC1 (configuration not stated)	i	i	i	i	i	.	.	.	.	.	.
Cc1ccc(-c2nn(-c3cccc(F)c3)cc2CNCc2cccnc2)o1	121*	-5.7*	i	i	i	i	i	41%*	85%*	i	i
CN1CCC(OC(c2ccccc2)c2ccccc2)CC1	i	-6.6*	i	i	i	.	.	.	.	66%*	.	TRPC4 sel inh 2=i;TRPC4 spec=8.7%*;HEK293 MPD ctr 2-1=-5.0%*;HEK293 MPD ctr-1=11%*
CCN(CC)CCSc1nnc2c3ccccc3n(Cc3ccccc3)c2n1	i	-8.2*	i	i	i	.	.	.	.	66%*	i	TRPC4 sel inh 2=21%*;TRPC4 spec=12%*;HEK293 MPD ctr 2-1=i;HEK293 MPD ctr-1=-230%*
CCCCCOc1ccc(C(=O)CCC(=O)Nc2ccc(NC(C)=O)cc2)cc1	i	i	i	i	i	.	.	.	.	.	.
CCn1cc(S(=O)(=O)Nc2cc(C(=O)OC)ccc2C)cn1	i	i	i	i	i	.	.	.	.	.	.
CCOc1ccc(Nc2nc(NCC3CCCO3)c3ccccc3n2)cc1 (configuration not stated)	i	-9.6*	i	-5*	i	.	.	.	.	i	i	TRPC4 sel inh 2=56%*;TRPC4 spec=-17%*;HEK293 MPD ctr 2-1=i;HEK293 MPD ctr-1=-150%*
N=c1c(C(=O)NC2CCCC2)cc2c(=O)n3ccccc3nc2n1C1CCCCC1	i	-6.5*	i	i	i	-188%*	i	-30%*	50%*	44%*	i
CCOCCCn1c(=N)c(C(=O)NCc2ccc3c(c2)OCO3)cc2c(=O)n3cccc(C)c3nc21	i	-5.1*	i	i	i	i	i	-12%*	36%*	i	i
O=C(c1cccs1)N1CCCC(c2nc3c(nnn3Cc3ccccc3)c(=O)[nH]2)C1 (configuration not stated)	i	i	i	i	i	.	.	.	.	.	.
O=[N+]([O-])c1ccc(/C=N\NS(=O)(=O)c2ccc(F)cc2)o1	i	i	i	i	i	.	.	.	.	.	.
O=C(c1cccs1)N1CCCC(c2nc3c(nnn3Cc3ccc(F)cc3)c(=O)[nH]2)C1 (configuration not stated)	i	-7.5*	i	i	i	.	.	.	.	i	i	TRPC4 sel inh 2=i;TRPC4 spec=i;HEK293 MPD ctr 2-1=i;HEK293 MPD ctr-1=i
CCN(c1ccc(NC(=O)c2ccc(Cl)nc2)cc1)C(C)C	i	-6.5*	i	i	i	i	i	i	i	i	i
CN(C)CCN(Cc1ccco1)C(=O)c1oc2ccccc2c1NC(=O)COc1ccccc1	i	-5.7*	i	i	i	90%*	i	i	85%*	55%*	i
CC1CCN(c2nc(N3CCCCC3)nc(N3CCCCC3)n2)CC1	i	i	i	i	i	.	.	.	.	.	.
O=C(c1cccc(-c2ccccc2F)c1)N1CC[C@@H](N2CCC(O)CC2)[C@H](O)C1	i	i	i	i	i	.	.	.	.	.	.
CCOC(=O)CNC(=O)Cn1cnc2c(nnn2-c2ccc(OC)cc2)c1=O	i	-9.5*	i	i	i	.	.	.	.	i	i	TRPC4 sel inh 2=i;TRPC4 spec=i;HEK293 MPD ctr 2-1=i;HEK293 MPD ctr-1=i
NCCCCCc1nnc(SCc2cccc(Cl)c2)o1	i	-6.8*	i	i	i	.	.	.	.	i	i	TRPC4 sel inh 2=i;TRPC4 spec=-0.3%*;HEK293 MPD ctr 2-1=i;HEK293 MPD ctr-1=0.8%*
COc1cc(/C=N/NC(=O)c2ccc(-c3ccccc3)cc2)cc(OC)c1OC	i	i	i	i	i	.	.	.	.	.	.
Cc1ccc(OC(C)C(=O)Nc2ccc(S(=O)(=O)N3CCOCC3)cc2)cc1 (configuration not stated)	i	i	i	i	i	.	.	.	.	.	.
